From ChEMBL document CHEMBL1124065, “Development of a new physicochemical model for brain penetration and its application to the design of centrally acting H2 receptor histamine antagonists” (J Med Chem, 1988)

How the values were obtained:
[1] = Log of (Cbrain/Cblood) in rats; settings: rat
[2] = molecular target: Histamine H2 receptor (Cavia porcellus) (UniProt P47747); experiment: In vitro Histamine H2 receptor antagonist activity in the histamine-stimulated guinea pig right atrium; format: functional, tissue-based; settings: Cardiac atrium
Sequence of Histamine H2 receptor (Cavia porcellus) (P47747 whole entry): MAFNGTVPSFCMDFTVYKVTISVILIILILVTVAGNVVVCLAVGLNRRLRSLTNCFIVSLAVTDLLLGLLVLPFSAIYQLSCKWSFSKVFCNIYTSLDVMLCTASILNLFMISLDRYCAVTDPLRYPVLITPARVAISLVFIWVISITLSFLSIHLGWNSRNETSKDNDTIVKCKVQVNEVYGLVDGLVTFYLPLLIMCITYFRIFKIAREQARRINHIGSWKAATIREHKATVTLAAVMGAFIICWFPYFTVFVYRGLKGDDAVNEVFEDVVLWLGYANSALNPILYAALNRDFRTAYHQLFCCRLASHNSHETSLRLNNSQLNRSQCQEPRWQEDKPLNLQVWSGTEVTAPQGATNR

[3] = Partition coefficient (Log Pn, neutral form, cyclohexane/water); format: ADME
Procedure, shortened: (§1)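 Shake-flask partitioning at 37 °C in 1-octanol/water and cyclohexane/water, with buffer salts setting aqueous pH. Aqueous-phase compound concentration was read spectrophotometrically before and after partitioning. Neutral-form log P was calculated from eq 1 using the measured log P at a stated pH and the pKa. Values are means of ≥2 determinations. Δlog P = log P(octanol) − log P(cyclohexane).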

[4] = Change in logarithm of partition coefficient of the compound; format: physicochemical; settings: octanol/water; procedure, shortened: as §1
[5] = (§2) Logarithm of partition coefficient of the neutral form of compound given for octanol/water solvent system; format: physicochemical
Procedure, shortened: as §1, with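 “pKa.” for “pKa. Values are means of ≥2 determinations. Δlog P = log P(octanol) − log P(cyclohexane).”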

[6] = Log (Cbrain/Cblood) in rats; settings: rat
[7] = Delta logPoct-cyc; format: ADME; settings: octanol/water
Procedure, shortened: as §1, with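 “pKa.” for “pKa. Values are means of ≥2 determinations. Δlog P = log P(octanol) − log P(cyclohexane).”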

[8] = as §2; format: physicochemical; procedure, shortened: as §1; remark: listed apart in the source
[9] = Logarithm of partition coefficient of the neutral form of compound given for […]/water solvent system; format: physicochemical; settings: octanol/water

SMILES	Kp ([1]; in vivo)	-Log KB [2]	Log Pn [3]	delta Log P [4]	logP [5]	other results
CC/N=C(\NC#N)NCCSCc1ncccc1Br	0.00753	6.5			1.98	Kp ([6]; in vivo): 0.00708
NCCCOc1cccc(CN2CCCCC2)c1		5.19				
c1ccc(NCCCOc2cccc(CN3CCCCC3)c2)cc1		5.7				
COc1cccnc1CCCCNc1ncc(Cc2ccc(C)nc2)c(=O)[nH]1 [ICOTIDINE]						delta logP [7]: 5.18; logP [8]: 2.58
COc1ccc(CN(CCN(C)C)c2ccccn2)cc1 [PYRILAMINE]					3.3	delta logP [7]: 0.71
Cc1csc(N=C(N)N)n1	0.873	6.27	-2.79	4.03		Kp ([6]; in vivo): 0.912
O=[N+]([O-])c1cc[nH]c1NCCSCc1ncccc1Br		7.24	-1.34	3.09	1.75	Kp ([1]; brain and blood): 0.214; Kp ([6]; brain and blood): 0.214
c1cc(CN2CCCCC2)cc(OCCCNc2nccs2)c1	1.98	7.41				Kp ([6]; in vivo): 2.75
CC(NCCCOc1cccc(CN2CCCCC2)c1)=C(C#N)C#N		< 4.9				
Clc1cccc(Cl)c1N=C1NCCN1 [CLONIDINE]						delta logP [7]: 2.44
c1cc(CN2CCCCC2)cc(OCCCNc2nc3ccccc3o2)c1	1.42	7.19				
O=[N+]([O-])c1cc[nH]c1NCCSCc1nccc2ccccc12		6.84	-0.67	3.46	2.79	
CC(=O)NCCCOc1cccc(CN2CCCCC2)c1	0.346	7.79	0.22	1.93	2.15	Kp ([6]; in vivo): 0.347
c1ccc(NCCCOc2cccc(CN3CCCCC3)c2)nc1	4.85	6.09	3.23	1.06	4.29	Kp ([6]; in vivo): 4.9
O=[N+]([O-])c1c(Cc2ccccc2)c[nH]c1NCCSCc1ccccn1		6.97				Kp ([1]; brain and blood): 0.724; Kp ([6]; brain and blood): 0.759
CN(C)Cc1ccc(-c2cccc(CNc3[nH]ccc3[N+](=O)[O-])c2)o1		< 3.8				
O=S(=O)(NCCCOc1cccc(CN2CCCCC2)c1)c1ccccc1		< 4.8				
CN(C)Cc1ccnc(-c2cccc(Nc3[nH]ccc3[N+](=O)[O-])c2)c1	0.454	6.6				Kp ([6]; in vivo): 0.525

Now from value to compound, other results behind:

Kp ([1]; in vivo)	-Log KB [2]	Log Pn [3]	delta Log P [4]	logP [5]	SMILES	other results
1.38	7.46	3.72	1.69		c1cc(CN2CCCCC2)cc(OCCCNc2nc3ccccc3s2)c1 [ZOLANTIDINE]	
0.018	7.36				CC(=O)Nc1cccc(-c2csc(N=C(N)N)n2)c1	Kp ([6]; in vivo): 0.0269
		1.31		2.78	OCCCOc1cccc(CN2CCCCC2)c1	
		-1.28	3.92	2.64	NC(N)=Nc1nc(-c2ccccc2)cs1	Kp ([1]; brain and blood): 0.66; Kp ([6]; brain and blood): 0.661
0.184	7.35	1.11	2.54	3.65	CN(C)Cc1ccc(CSCCNc2[nH]cc(Cc3ccccc3)c2[N+](=O)[O-])o1	Kp ([6]; in vivo): 0.186
				4.57	CN(C)Cc1ccc(CSCCNc2ncc(Cc3ccc4ccccc4c3)c(O)n2)o1	delta logP [7]: 4.1
	7.33	-3.19	4.6	1.41	N=C(N)Nc1nc(-c2cccc(N)c2)cs1	Kp ([1]; brain and blood): 0.0705; Kp ([6]; brain and blood): 0.0708
0.58	7.79	2.18	1.79	3.97	O=C(NCCCOc1cccc(CN2CCCCC2)c1)c1ccccc1	Kp ([6]; in vivo): 0.575
	< 3.8				CN(C)c1cccc(-c2csc(NC(=N)N)n2)c1	
	< 4.3				FC(F)(F)CNCCCOc1cccc(CN2CCCCC2)c1	
0.0586	7.05	< -3		0.27	CN/C(=C\[N+](=O)[O-])NCCSCc1ccc(CN(C)C)o1 [RANITIDINE]	Kp ([6]; in vivo): 0.0589
				0.6	CNC(=NCCSCc1csc(N=C(N)N)n1)NC#N [TIOTIDINE]	
	6.63	-1.48	3.12	1.64	CN(C)Cc1ccc(CSCCNc2[nH]ccc2[N+](=O)[O-])o1	Kp ([1]; brain and blood): 0.0652; Kp ([6]; brain and blood): 0.0759
0.18	6.7				O=[N+]([O-])c1cc[nH]c1NCCSCc1ccccn1	
	6.21				c1cc(CN2CCCCC2)cc(OCCCNc2ccc3ccccc3n2)c1	
	5.93				N=C(N)Nc1nc(-c2ccccc2)cs1	
	4.67				CS(=O)(=O)NCCCOc1cccc(CN2CCCCC2)c1	
	7.91	-1.48	3.81	2.33	Cc1ccc(Cc2c[nH]c(NCCSCc3ccc(CN(C)C)o3)nc2=O)cn1 [LUPITIDINE]	Kp ([1]; brain and blood): 0.0884; Kp ([6]; brain and blood): 0.0871; Log Pn [9]: 2.64
	6.02	0.22	2.88	3.1	CN(C)Cc1ccc(-c2cccc(Nc3[nH]ccc3[N+](=O)[O-])c2)o1	Kp ([1]; brain and blood): 0.545; Kp ([6]; brain and blood): 0.537
	7.31			1.04	Cc1[nH]cnc1CSCCNc1[nH]ccc1[N+](=O)[O-]	
	< 4.3				CN(C)Cc1ccc(-c2ccc(Nc3[nH]ccc3[N+](=O)[O-])cc2)o1	
	5.59				CN(C)c1cc(-c2n[nH]c(N)n2)ccn1	Kp ([6]; brain and blood): 0.0676
	7.84	-2.66	4.26		C/N=C(\NC#N)Nc1cccc(-c2csc(N=C(N)N)n2)c1	Kp ([1]; brain and blood): 0.0293; Kp ([6]; brain and blood): 0.0288
